In one series the test system is Moraxella catarrhalis. Briefly: Antibacterial activity against Moraxella catarrhalis 1502 by broth microdilution method. The series is classed as functional. The essentials:
(§1)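 Broth microdilution following NCCLS document M7-A4. Serial two-fold dilutions from 0.06 to 64 mcg/ml were tested. The MIC was the lowest concentration preventing visible growth, with the endpoint read with the aid of a mirror reader.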
Background: In broth dilution the organism is exposed to a series of concentrations in liquid medium.

Series [1] addresses T1, Peptide deformylase (Staphylococcus aureus, UniProt P68826).
T1 sequence (P68826 whole entry): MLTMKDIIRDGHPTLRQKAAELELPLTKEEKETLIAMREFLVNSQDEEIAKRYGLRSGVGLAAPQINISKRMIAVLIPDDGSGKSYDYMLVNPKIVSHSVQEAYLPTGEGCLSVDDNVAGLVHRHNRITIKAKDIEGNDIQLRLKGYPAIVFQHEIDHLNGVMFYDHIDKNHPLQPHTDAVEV
Briefly: Inhibition of Staphylococcus aureus PDF assessed as formate release from fMAS peptide substrate after 20 mins by formate dehydrogenase coupled assay.

In series [2] the test system is Streptococcus pneumoniae. Briefly: Antibacterial activity against Streptococcus pneumoniae 1629 by broth microdilution method. Format: functional. The essentials: as §1
Series [3] is described as follows: Metabolic stability of the compound in human blood assessed as compound remaining at 2000 ng/mL after 2 hrs. Format: ADME, tissue-based. The settings on record: read-out: Stability. In a few lines: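 Samples (n = 3) were spiked into fresh human blood at 2000 ng/mL, incubated at 37 °C for 120 min, and reported as % recovered at 2 h.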
In series [4] the target is T2, Peptide deformylase (Streptococcus pneumoniae serotype 4 (strain ATCC BAA-334 / TIGR4), UniProt Q9F2F0).
T2 sequence (Q9F2F0 whole entry): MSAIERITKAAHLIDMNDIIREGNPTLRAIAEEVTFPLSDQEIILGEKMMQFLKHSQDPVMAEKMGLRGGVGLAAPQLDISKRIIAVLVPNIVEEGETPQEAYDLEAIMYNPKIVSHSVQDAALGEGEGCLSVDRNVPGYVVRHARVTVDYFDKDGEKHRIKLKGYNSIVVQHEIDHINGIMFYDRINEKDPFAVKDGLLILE
Briefly: Inhibition of Streptococcus pneumoniae PDF assessed as formate release from fMAS peptide substrate after 20 mins by formate dehydrogenase coupled assay.

The subject of another series is Enterococcus faecalis. Briefly: Antibacterial activity against Enterococcus faecalis 7 by broth microdilution method. Format: functional. The essentials: as §1
Series [5] can be described thus: Metabolic stability of the compound in rat blood assessed as compound remaining at 2000 ng/mL after 2 hrs. The series is classed as ADME, tissue-based. The settings on record: read-out: Stability.
Series [6] can be described thus: Inhibition of Haemophilus influenzae PDF assessed as formate release from fMAS peptide substrate after 20 mins by formate dehydrogenase coupled assay. The essentials:
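Coupled assay in which formate released from the fMAS peptide is oxidized by formate dehydrogenase, reducing NAD to NADH, read as the rise in absorbance at 340. Reactions were started by adding PDF and velocities measured for 20 min at 25 °C. Values are the mean of at least 2 runs.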

In a further series the test system is Staphylococcus aureus. Briefly: Antibacterial activity against Staphylococcus aureus Oxford by broth microdilution method. Format: functional. The essentials: as §1
Series [7] has as its system Haemophilus influenzae. Briefly: Antibacterial activity against Haemophilus influenzae Q1 by broth microdilution method. Format: functional. The essentials:
as §1

Series [8] in a line: Plasma clearance in dog at 4.5 mg/kg, iv. The series is classed as ADME, organism-based, Canis lupus familiaris. More on the design: dose 4.5 mg/kg, route intravenous. The essentials:
(§2)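 Single-compound pharmacokinetics with n = 3 per species, given i.v. and p.o. Reported measures are plasma clearance after i.v. dosing, dose-normalized AUC(0–inf) after oral dosing, and oral bioavailability.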

Another series relates to Rhesus monkey. Briefly: Dose normalized AUC (0 to infinity) in monkey at 5.1 mg/kg, po. The series is classed as ADME, organism-based, Macaca mulatta. Set-up: dose 5.1 mg/kg, route oral. The settings on record: in vivo. The essentials: as §2
For series [9], the system named is Streptococcus pneumoniae. Briefly: Antibacterial activity against Streptococcus pneumoniae 1629 infected in rat respiratory tract infection model assessed as reduction in bacterial count at 150 mg/kg, po bid for 4 days relative to control. The series is classed as functional. In a few lines: (§3)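 Rat respiratory tract infection models with oral b.i.d. dosing. Efficacy was read as bacterial lung counts (log10 cfu/mL) compared with non-treated controls.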

Series [10] can be described thus: Oral bioavailability in monkey at 5.1 mg/kg. The series is classed as ADME, organism-based, Macaca mulatta. The settings on record: rhesus monkey, in vivo. In a few lines:
as §2

The subject of a further series is Canis familiaris. Briefly: Dose normalized AUC (0 to infinity) in dog at 6.5 mg/kg, po. The series is classed as ADME, organism-based, Canis lupus familiaris. Set-up: dose 6.5 mg/kg, route oral. The settings on record: in vivo. In a few lines:
as §2

Another series has as its system Rattus norvegicus. Briefly: Dose normalized AUC (0 to infinity) in rat at 27.1 mg/kg, po. Format: ADME, organism-based. Set-up: dose 27.1 mg/kg, route oral. The settings on record: in vivo. In a few lines:
as §2

Series [11] in a line: Oral bioavailability in dog at 6.5 mg/kg. The series is classed as ADME, organism-based, Canis lupus familiaris. The settings on record: in vivo. In a few lines: as §2
The subject of series [12] is Haemophilus influenzae. Briefly: Antibacterial activity against Haemophilus influenzae H128 infected in rat respiratory tract infection model assessed as reduction in bacterial count at 300 mg/kg, po bid for 2 days relative to control. Format: functional. The essentials:
as §3

Series [13] can be described thus: Plasma clearance in monkey at 3 mg/kg, iv. The series is classed as ADME, organism-based, Macaca mulatta. More on the design: dose 3 mg/kg, route intravenous. The settings on record: rhesus monkey. In a few lines:
as §2

The subject of series [14] is Streptococcus pneumoniae. Briefly: Antibacterial activity against Streptococcus pneumoniae 1629 infected in rat respiratory tract infection model assessed as reduction in bacterial count at 75 mg/kg, po bid for 4 days relative to control. The series is classed as functional. In a few lines: as §3
A short description of series [15]: Oral bioavailability in rat at 27.1 mg/kg. Format: ADME, organism-based. The settings on record: in vivo. In a few lines:
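Rat oral bioavailability (n = 3) was estimated from a non-crossover study comparing i.v. and p.o. dosing.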

Values after ≈ are worked out from the molar mass of the structure shown.

One may read the IC50 as the concentration needed to halve the response being measured. Turning to `O=CN(O)C[C@@H](CC1CCCC1)C(=O)N1CCC[C@H]1C(=O)NC(=O)OC1CCOCC1`, the MIC was ≤ 0.06 µg/mL in the series with Moraxella catarrhalis; 0.25 µg/mL (≈ 0.569 µM) against Streptococcus pneumoniae [2]; 2 µg/mL (≈ 4.55 µM) in the series on Enterococcus faecalis; 1 µg/mL (≈ 2.28 µM) against Staphylococcus aureus; 0.5 µg/mL (≈ 1.14 µM) in the series on Haemophilus influenzae [7]. Further, the figures for the half-inhibitory concentration (IC50) (on Peptide deformylase [1]; at Peptide deformylase [4]; in series [6]) were 4.4 nM, 0.66 nM and 3.1 nM, respectively. Besides, the figures for the remaining at 2 h, 2000 ng/mL in [3] and in [5] were 23% and 9.5%, respectively.

Consider `CC(C)(C)OC(=O)NC(=O)[C@@H]1CCCN1C(=O)[C@H](CC1CCCC1)CN(O)C=O`, for which the MIC in the series with Moraxella catarrhalis was ≤ 0.06 µg/mL; against Streptococcus pneumoniae [2] it was 0.25 µg/mL (≈ 0.608 µM); against Enterococcus faecalis it was 1 µg/mL (≈ 2.43 µM); in the series on Staphylococcus aureus it was 1 µg/mL (≈ 2.43 µM); against Haemophilus influenzae [7], 0.25 µg/mL (≈ 0.608 µM). For the same compound, the IC50 amounted to 3.4 nM on Peptide deformylase [1], 0.52 nM on Peptide deformylase [4] and 3.2 nM in series [6]. Besides, the remaining at 2 h, 2000 ng/mL was 52% in series [3] and 27.6% in series [5].

For `O=CN(O)C[C@@H](CC1CCCC1)C(=O)N1CCC[C@H]1C(=O)NC(=O)OC1CCCCC1`, the MIC in the series on Moraxella catarrhalis is ≤ 0.06 µg/mL; in the series with Streptococcus pneumoniae [2] it was 0.125 µg/mL (≈ 0.286 µM); in the series with Enterococcus faecalis, 0.5 µg/mL (≈ 1.14 µM); against Staphylococcus aureus, 0.25 µg/mL (≈ 0.571 µM); against Haemophilus influenzae [7], 1 µg/mL (≈ 2.29 µM). In addition, the figures for the IC50 (at Peptide deformylase [1]; on Peptide deformylase [4]; in series [6]) were 1.5 nM, 0.3 nM and 2.3 nM, respectively. Moreover, the remaining at 2 h, 2000 ng/mL in series [3] amounted to 45.8%; in series [5], 0.4%.

As for `O=CN(O)C[C@@H](CC1CCCC1)C(=O)N1CCC[C@H]1C(=O)NC(=O)OC1CCC1`, the MIC in the series with Moraxella catarrhalis is ≤ 0.06 µg/mL; against Streptococcus pneumoniae [2] it was 0.25 µg/mL (≈ 0.611 µM); against Enterococcus faecalis, 1 µg/mL (≈ 2.44 µM); against Staphylococcus aureus, 0.5 µg/mL (≈ 1.22 µM); in the series on Haemophilus influenzae [7], 0.5 µg/mL (≈ 1.22 µM). Further, the half-maximal inhibitory concentration (IC50) on Peptide deformylase [1] is 2.4 nM; at Peptide deformylase [4], 0.51 nM; in series [6], 5.8 nM. Further, the remaining at 2 h, 2000 ng/mL in [3] was 31.7%; in series [5] it was 0%.

As for `CC(C)(C)C(=O)NC(=O)[C@@H]1CCCN1C(=O)[C@H](CC1CCCC1)CN(O)C=O`, the MIC against Moraxella catarrhalis was ≤ 0.06 µg/mL; in the series with Streptococcus pneumoniae [2], 2 µg/mL (≈ 5.06 µM); in the series on Enterococcus faecalis, 4 µg/mL (≈ 10.1 µM); with Staphylococcus aureus it was 2 µg/mL (≈ 5.06 µM); against Haemophilus influenzae [7], 2 µg/mL (≈ 5.06 µM). Moreover, the IC50 at Peptide deformylase [1] is 10 nM; at Peptide deformylase [4] it was 1.3 nM; in series [6], 18 nM. Moreover, the remaining at 2 h, 2000 ng/mL amounted to 80.6% in series [3] and 29% in series [5].

For the compound `O=CN(O)C[C@@H](CC1CCCC1)C(=O)N1CCC[C@H]1C(=O)NC(=O)OC1CCCC1`, the MIC against Moraxella catarrhalis is ≤ 0.06 µg/mL; with Streptococcus pneumoniae [2], 0.125 µg/mL (≈ 0.295 µM); against Enterococcus faecalis, 1 µg/mL (≈ 2.36 µM); in the series on Staphylococcus aureus it was 0.5 µg/mL (≈ 1.18 µM); against Haemophilus influenzae [7], 1 µg/mL (≈ 2.36 µM). Further, the results for the IC50 (on Peptide deformylase [1]; on Peptide deformylase [4]; in series [6]) were 1.4 nM, 0.26 nM and 3.1 nM, respectively. Besides, the remaining at 2 h, 2000 ng/mL came out at 57.5% in [3] and 0% in [5].

For the compound `CC(C)OC(=O)NC(=O)[C@@H]1CCCN1C(=O)[C@H](CC1CCCC1)CN(O)C=O`, the MIC is ≤ 0.06 µg/mL in the series with Moraxella catarrhalis; 0.25 µg/mL (≈ 0.629 µM) with Streptococcus pneumoniae [2]; 4 µg/mL (≈ 10.1 µM) against Enterococcus faecalis; 0.25 µg/mL (≈ 0.629 µM) against Staphylococcus aureus; 0.25 µg/mL (≈ 0.629 µM) in the series with Haemophilus influenzae [7]. Further, the IC50 on Peptide deformylase [1] came to 2 nM; on Peptide deformylase [4] it was 0.48 nM; in series [6], 4.7 nM. The remaining at 2 h, 2000 ng/mL in series [3] was 49.6%; in series [5], 0%.

Usually clearance stands for the volume of plasma or blood freed of the substance per unit of time. By bioavailability is commonly meant dose-corrected exposure relative to a reference, in per cent. Regarding `CCNC(=O)NC(=O)[C@@H]1CCCN1C(=O)[C@H](CC1CCCC1)CN(O)C=O`, the MIC in the series with Moraxella catarrhalis is ≤ 0.06 µg/mL; against Streptococcus pneumoniae [2], 0.25 µg/mL (≈ 0.654 µM); against Enterococcus faecalis, 2 µg/mL (≈ 5.23 µM); with Staphylococcus aureus, 0.5 µg/mL (≈ 1.31 µM); against Haemophilus influenzae [7], 0.5 µg/mL (≈ 1.31 µM). Besides, the clearance in series [8] was 36.3 mL/min/kg; in series [13] it was 29.4 mL/min/kg. Also, the figures for the IC50 (on Peptide deformylase [1]; at Peptide deformylase [4]; in [6]) were 2 nM, 0.44 nM and 4.9 nM, respectively. In addition, the values for the remaining at 2 h, 2000 ng/mL in series [3] and in [5] were 111% and 58.6%, respectively. In addition, the AUC/dose was determined as 111.4 ng·h/mL/mg/kg in the series with Rhesus monkey, 629.9 ng·h/mL/mg/kg in the series with Canis familiaris and 43.3 ng·h/mL/mg/kg in the series with Rattus norvegicus. Moreover, the values for the log10CFU/ml with Streptococcus pneumoniae [9], in the series on Haemophilus influenzae [12] and in the series with Streptococcus pneumoniae [14] were 3.86, 4.21 and 3.86, respectively. The figures for the bioavailability in series [10], in series [11] and in [15] were 20%, 100% and 30%, respectively.

Values taken from ChEMBL document CHEMBL2029221, “Acylprolinamides: a new class of peptide deformylase inhibitors with in vivo antibacterial activity” (Bioorg Med Chem Lett, 2012).
